Test results taken from PMC7717452 (Journal of Enzyme Inhibition and Medicinal Chemistry, 2020).
Where two headings read alike, the source gives them in different places. One block for each compound: values may come before it.

Legend:
[1] = biological target: T1, TcTryS (Trypanosoma cruzi, UniProt Q9GT49); experiment: TryS activity end-point assay; assay type: biochemical; settings: for IC50: IC50 value, TcTryS, ± 2σ, ~30 assumed for 50 ± 5% inhibition at 30 µM
T1 sequence (Q9GT49 1-647): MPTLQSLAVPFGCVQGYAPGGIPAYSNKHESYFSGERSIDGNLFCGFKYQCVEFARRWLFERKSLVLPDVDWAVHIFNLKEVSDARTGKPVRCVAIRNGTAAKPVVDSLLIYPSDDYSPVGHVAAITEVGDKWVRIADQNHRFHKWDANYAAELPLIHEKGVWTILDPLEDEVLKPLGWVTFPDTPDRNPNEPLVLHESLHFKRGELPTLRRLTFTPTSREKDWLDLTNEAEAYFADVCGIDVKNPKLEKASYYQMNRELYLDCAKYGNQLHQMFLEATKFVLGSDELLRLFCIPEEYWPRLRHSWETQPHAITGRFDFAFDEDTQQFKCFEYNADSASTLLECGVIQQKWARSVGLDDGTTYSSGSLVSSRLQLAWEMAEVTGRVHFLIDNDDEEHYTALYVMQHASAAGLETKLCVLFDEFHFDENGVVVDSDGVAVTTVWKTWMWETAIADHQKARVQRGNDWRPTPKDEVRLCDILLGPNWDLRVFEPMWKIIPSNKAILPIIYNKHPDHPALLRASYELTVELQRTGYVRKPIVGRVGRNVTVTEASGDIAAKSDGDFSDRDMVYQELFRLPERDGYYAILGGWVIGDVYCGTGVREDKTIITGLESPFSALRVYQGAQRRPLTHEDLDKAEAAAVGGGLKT
Method in brief: (§1)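 Recombinant TryS end-point assay in 100 mM HEPES pH 7.4 with 5 mM DTT, 10 mM MgSO4 and 0.5 mM EDTA. ATP was 150 µM and spermidine 2 mM. GSH was 0.25 mM for LiTryS, 0.05 mM for TbTryS and 0.57 mM for TcTryS. Enzyme started the reaction and BIOMOL Green stopped it after 15 min. A650 was read after 20 min at room temperature. Values were corrected with no-enzyme blanks and for compound interference with phosphate. At least quadruplicates; IC50 is given ± 2σn-1.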

[2] = biological target: T2, LiTryS (Leishmania infantum trypanothione synthetase) (Leishmania infantum, UniProt A4I2Z3); experiment: TryS activity end-point assay; assay type: biochemical; settings: for IC50: ± 2σ, ∼30 assumed for 50 ± 5% inhibition at 30 µM
T2 sequence (A4I2Z3 1-652): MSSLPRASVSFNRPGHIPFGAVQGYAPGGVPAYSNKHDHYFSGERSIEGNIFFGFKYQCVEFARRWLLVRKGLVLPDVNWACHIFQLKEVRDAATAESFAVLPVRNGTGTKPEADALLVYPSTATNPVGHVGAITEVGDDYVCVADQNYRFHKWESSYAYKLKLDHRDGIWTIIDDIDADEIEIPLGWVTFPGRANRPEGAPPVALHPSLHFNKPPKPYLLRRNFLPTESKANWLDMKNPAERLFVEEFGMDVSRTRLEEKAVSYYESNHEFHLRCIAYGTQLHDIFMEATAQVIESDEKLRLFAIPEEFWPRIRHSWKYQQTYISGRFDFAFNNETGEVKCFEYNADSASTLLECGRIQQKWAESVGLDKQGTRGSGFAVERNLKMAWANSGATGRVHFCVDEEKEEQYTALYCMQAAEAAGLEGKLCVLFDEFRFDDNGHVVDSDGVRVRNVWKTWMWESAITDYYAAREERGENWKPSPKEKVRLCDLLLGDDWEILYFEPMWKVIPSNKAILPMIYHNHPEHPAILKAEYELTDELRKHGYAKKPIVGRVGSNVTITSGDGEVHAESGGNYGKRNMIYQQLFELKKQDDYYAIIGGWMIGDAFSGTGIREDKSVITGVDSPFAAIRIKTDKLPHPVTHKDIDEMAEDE
Method in brief: as §1

[3] = test system: L. braziliensis amastigotes; experiment: Macrophage infection assay, L. braziliensis amastigotes; assay type: cell-based, Leishmania braziliensis; settings: for activity at 10 µM: Leishmania braziliensis, Macrophage, read-out: % infection by L. braziliensis at 10 µM; for activity at 10 µM / % infection by L. braziliensis at 10 µM / % infection by L. braziliensis at 5 µM: 24 h; for SI, L. braziliensis amastigotes: selectivity index, macrophage CC50 and amastigote EC50; for % infection by L. braziliensis at 10 µM / % infection by L. braziliensis at 5 µM: relative to infected non-treated macrophages
Method in brief: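 J774 macrophages were plated on coverslips at 1 × 10^5 cells/mL in DMEM with 1% FBS. They were infected with stationary-phase L. braziliensis promastigotes (MHOM/BR/01/BA788; 1:20) for 2 h at room temperature, then 22 h at 35 °C. After washing, cells got test compound (5 or 10 µM, or 10–0.01 µM) in 1% DMSO for 24 h at 37 °C and 5% CO2. Cells were EtOH-fixed and DAPI-stained, and 100–200 macrophages were imaged. % infected cells is relative to DMSO.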

[4] = biological target: T3, TbTryS (Trypanosoma brucei brucei, UniProt Q8IEX1); experiment: TryS activity end-point assay; assay type: biochemical; settings: for IC50: IC50 value, TbTryS, ± 2σ, ~30 assumed for 50 ± 5% inhibition at 30 µM
T3 sequence (Q8IEX1 1-627): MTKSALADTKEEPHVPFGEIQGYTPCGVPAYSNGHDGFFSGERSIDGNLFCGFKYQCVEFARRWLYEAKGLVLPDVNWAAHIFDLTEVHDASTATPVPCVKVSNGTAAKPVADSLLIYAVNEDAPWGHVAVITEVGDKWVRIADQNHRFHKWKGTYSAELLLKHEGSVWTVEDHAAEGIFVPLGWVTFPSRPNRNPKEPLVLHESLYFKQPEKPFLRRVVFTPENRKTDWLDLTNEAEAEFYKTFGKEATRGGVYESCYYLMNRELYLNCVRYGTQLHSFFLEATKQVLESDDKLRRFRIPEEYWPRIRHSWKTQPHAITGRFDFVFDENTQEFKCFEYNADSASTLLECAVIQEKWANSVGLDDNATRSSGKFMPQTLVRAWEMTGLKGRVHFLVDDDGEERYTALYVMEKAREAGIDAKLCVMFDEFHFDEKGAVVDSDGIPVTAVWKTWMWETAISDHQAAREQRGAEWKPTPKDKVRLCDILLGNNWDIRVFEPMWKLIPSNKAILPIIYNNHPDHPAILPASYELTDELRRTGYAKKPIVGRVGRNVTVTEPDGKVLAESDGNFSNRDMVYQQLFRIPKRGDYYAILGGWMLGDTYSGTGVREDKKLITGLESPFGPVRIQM
Method in brief: as §1

[5] = Cytotoxicity assay; assay type: cell-based, mouse; settings: mouse, J774 macrophages (ATCC TIB67), non-infected
Method in brief: (§2)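 J774 mouse macrophages were grown in DMEM with 10% FBS and penicillin/streptomycin at 37 °C in humidified 5% CO2. Cells were seeded at 6 × 10^4 cells/mL and exposed the next day for 24 h to test compound at 100 to 0.001 µM (200 µM for one compound). The WST-1 signal was read at A450. % cytotoxicity was calculated against DMSO-treated and untreated cells, and CC50 is given ± σn–1.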

[6] = test system: Mouse macrophages from the cell line J774; experiment: Cytotoxicity assay; assay type: cell-based; settings: 24 h, non-infected J774; for CC50: read-out: CC50, macrophages
Method in brief: as §2

[7] = test system: L. infantum amastigotes; experiment: Macrophage infection assay, L. infantum amastigotes; assay type: cell-based, Leishmania infantum
Method in brief: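 J774 macrophages on coverslips (1 × 10^5 cells/mL, DMEM with 1% FBS) were infected with stationary-phase L. infantum promastigotes (1:20) for 2 h at room temperature, then 22 h at 37 °C. After washing, test compound (10–0.01 µM, up to seven concentrations, at least duplicates, 1% DMSO) was added for 24 h at 37 °C. DAPI-stained infected cells were counted by microscopy relative to DMSO. EC50 came from a four-parameter sigmoid fit.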

[8] = 30 µM, NA = not active (enzyme activity > 95%)

- IC50 [1]: 30 µM
- IC50 ([2]; IC50 value, LiTryS): ~30 µM
SMILES: O=C(CN1C(=O)Cc2c([nH]c3ccc(Br)cc23)-c2ccc(Cl)cc21)Nc1nncs1 [Compound 16]

- IC50 ([2]; IC50 value, LiTryS): 0.5 ± 0.1 µM
- IC50 [4]: ~30 µM
SMILES: CCN(CC)C(=O)CN1C(=O)Cc2c([nH]c3ccc(Br)cc23)-c2ccc(Cl)cc21 [Compound 12]
- activity at 10 µM [3]: 82 ± 14%
- cytotoxicity at 24 h, 100 µM [5]: 24 ± 8%

- % TryS inhibition at 30 µM, TcTryS [1, 8]: inactive
- % TryS inhibition at 30 µM, LiTryS [2, 8]: inactive
- % TryS inhibition at 30 µM, TbTryS [4, 8]: inactive
SMILES: O=C1Cc2c([nH]c3ccc(Br)cc23)-c2ccc(Cl)cc2N1 [Compound 1, 3-Chlorokenpaullone]
- % cytotoxicity at 200 µM, macrophages ([6]; 200 µM): 0 at 200 µM %

SMILES: C[C@@H]1[C@H](O)[C@@H](C)/C=C/C=C/C=C/C=C/C=C/C=C/C=C/[C@H](O[C@@H]2O[C@H](C)[C@@H](O)[C@H](N)[C@@H]2O)C[C@@H]2O[C@](O)(C[C@@H](O)C[C@@H](O)[C@H](O)CC[C@@H](O)C[C@@H](O)CC(=O)O[C@H]1C)C[C@H](O)[C@H]2C(=O)O [Amphotericin B, reference compound]
- SI, L. infantum amastigotes ([7]; selectivity index, macrophage CC50 and amastigote EC50): 100
- SI, L. braziliensis amastigotes [3]: 59

- IC50 ([2]; read-out: IC50 value, LiTryS): 2.4 ± 0.3 µM
SMILES: CC(C)(C)OC(=O)CN1C(=O)Cc2c([nH]c3ccc(Br)cc23)-c2ccc(Cl)cc21 [Compound 6]
- % infection by L. braziliensis at 10 µM [3]: 89 ± 13%
- % cytotoxicity at 100 µM, macrophages ([6]; 100 µM): 64 ± 0%

- IC50 [1]: 20 µM
- IC50 ([2]; IC50 value, LiTryS): ~30 µM
SMILES: CC(C)(C)OC(=O)N1CCN(CCNC(=O)CN2C(=O)Cc3c([nH]c4ccc(Br)cc34)-c3ccc(Cl)cc32)CC1 [Compound 34]

- IC50 ([2]; IC50 value, LiTryS): ~30 µM
- IC50 [4]: 30 µM
SMILES: O=C(CN1C(=O)Cc2c([nH]c3ccc(Br)cc23)-c2ccc(Cl)cc21)Nc1ccccc1 [Compound 19]

- IC50 ([2]; IC50 value, LiTryS): 0.8 ± 0.1 µM
SMILES: O=C(CN1C(=O)Cc2c([nH]c3ccc(Br)cc23)-c2ccc(Cl)cc21)NCCN1CCCCC1 [Compound 31]
- % infection by L. braziliensis at 5 µM [3]: 49 ± 3 at 5 µM %
- SI, L. braziliensis amastigotes [3]: 2
- CC50 [6]: 9 ± 1 µM

- EC50 ([7]; read-out: EC50, amastigotes L. infantum, intracellular amastigotes in J774, 24 h): 1 ± 0.5 µM
- IC50 ([2]; read-out: IC50 value, LiTryS): 0.4 ± 0.1 µM
SMILES: CN1CCN(C(=O)CN2C(=O)Cc3c([nH]c4ccc(Br)cc34)-c3ccc(Cl)cc32)CC1 [Compound 21, 9-Bromo-3-chloro-5-[2-(4-methylpiperazin-1-yl)-2-oxoethyl]-7,12-dihydrobenzo[2,3]azepino[4,5-b]indol-6(5H)one]
- % infection by L. braziliensis at 10 µM [3]: 65 ± 7%
- SI, L. braziliensis amastigotes [3]: 5

- IC50 ([2]; IC50 value, LiTryS): 0.5 ± 0.1 µM
SMILES: CCN(CC)CCNC(=O)CN1C(=O)Cc2c([nH]c3ccc(Br)cc23)-c2ccc(Cl)cc21 [Compound 28]
- % infection by L. braziliensis at 5 µM [3]: 38 ± 1 at 5 µM %
- SI, L. braziliensis amastigotes [3]: 2
- CC50 [6]: 6 ± 1 µM

- IC50 [1]: 25 µM
- IC50 ([2]; IC50 value, LiTryS): ~30 µM
SMILES: CC(C)(C)OC(=O)NCCCCNC(=O)CN1C(=O)Cc2c([nH]c3ccc(Br)cc23)-c2ccc(Cl)cc21 [Compound 36]

- IC50 ([2]; IC50 value, LiTryS): 2.8 ± 0.7 µM
SMILES: O=C(CN1C(=O)Cc2c([nH]c3ccc(Br)cc23)-c2ccc(Cl)cc21)N1CCOCC1 [Compound 26]
- activity at 10 µM [3]: 29 ± 3%
- SI, L. braziliensis amastigotes [3]: 6
- CC50 [6]: 10.2 ± 0.2 µM
